Consider 1 compound from article PMC10213863 (Cell Reports Medicine, 2023).

“And” between values parts separate entries of the source, which are not always exact repeats. Equal entries are not always repeated.

The subject of data set [1] is SLE immune-complex-driven IFN-α response in PBMCs. As to the kind of experiment: IFN-α release from PBMCs stimulated with SLE patient sera immune complexes. The class given is cell-based, human. To be noted: PBMCs.
A further data set addresses T1, TLR9 (Homo sapiens, UniProt Q9NR96).
T1 sequence (Q9NR96 26-1032): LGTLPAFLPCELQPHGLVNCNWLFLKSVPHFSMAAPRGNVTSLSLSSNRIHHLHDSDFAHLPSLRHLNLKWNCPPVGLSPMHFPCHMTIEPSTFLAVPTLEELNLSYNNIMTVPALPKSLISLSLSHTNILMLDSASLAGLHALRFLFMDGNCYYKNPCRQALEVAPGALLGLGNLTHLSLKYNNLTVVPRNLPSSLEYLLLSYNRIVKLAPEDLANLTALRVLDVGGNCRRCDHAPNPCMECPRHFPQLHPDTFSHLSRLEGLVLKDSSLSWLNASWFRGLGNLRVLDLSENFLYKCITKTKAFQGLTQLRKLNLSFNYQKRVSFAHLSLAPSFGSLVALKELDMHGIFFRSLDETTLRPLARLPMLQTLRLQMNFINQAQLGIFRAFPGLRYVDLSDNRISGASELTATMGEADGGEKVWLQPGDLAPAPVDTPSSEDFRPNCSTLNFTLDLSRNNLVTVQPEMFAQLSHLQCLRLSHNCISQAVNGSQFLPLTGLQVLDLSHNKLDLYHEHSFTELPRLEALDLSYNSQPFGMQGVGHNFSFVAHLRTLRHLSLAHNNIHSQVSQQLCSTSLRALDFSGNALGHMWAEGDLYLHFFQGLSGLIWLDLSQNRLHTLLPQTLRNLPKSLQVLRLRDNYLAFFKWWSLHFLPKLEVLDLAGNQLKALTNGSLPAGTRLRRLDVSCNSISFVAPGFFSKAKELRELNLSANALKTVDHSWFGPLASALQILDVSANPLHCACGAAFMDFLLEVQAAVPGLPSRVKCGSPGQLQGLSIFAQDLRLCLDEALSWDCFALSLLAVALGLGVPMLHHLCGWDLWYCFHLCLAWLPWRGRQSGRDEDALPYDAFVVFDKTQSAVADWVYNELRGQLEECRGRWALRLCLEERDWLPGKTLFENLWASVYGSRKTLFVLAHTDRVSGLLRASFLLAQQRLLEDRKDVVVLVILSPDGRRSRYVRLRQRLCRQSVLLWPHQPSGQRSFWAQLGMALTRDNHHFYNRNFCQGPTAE
As to the kind of experiment: Human whole blood assay, ODN-IFN-α. The class given is cell-based. A digest of the protocol: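 Fresh human blood or 129/Sv mouse blood was taken into citrate and diluted 1:1 with RPMI1640. It was pre-incubated 30 min at 37°C, 5% CO2 with increasing concentrations of test compound or 0.25% v/v DMSO (final). Blood was then stimulated with TLR agonists at doses from earlier work, or with R848 (3 μM), and cytokines were quantified. Viability was checked by ATPlite luminescence.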

Another data set deals with T2, TLR7 (Homo sapiens, UniProt Q9NYK1).
T2 sequence (Q9NYK1 27-1049): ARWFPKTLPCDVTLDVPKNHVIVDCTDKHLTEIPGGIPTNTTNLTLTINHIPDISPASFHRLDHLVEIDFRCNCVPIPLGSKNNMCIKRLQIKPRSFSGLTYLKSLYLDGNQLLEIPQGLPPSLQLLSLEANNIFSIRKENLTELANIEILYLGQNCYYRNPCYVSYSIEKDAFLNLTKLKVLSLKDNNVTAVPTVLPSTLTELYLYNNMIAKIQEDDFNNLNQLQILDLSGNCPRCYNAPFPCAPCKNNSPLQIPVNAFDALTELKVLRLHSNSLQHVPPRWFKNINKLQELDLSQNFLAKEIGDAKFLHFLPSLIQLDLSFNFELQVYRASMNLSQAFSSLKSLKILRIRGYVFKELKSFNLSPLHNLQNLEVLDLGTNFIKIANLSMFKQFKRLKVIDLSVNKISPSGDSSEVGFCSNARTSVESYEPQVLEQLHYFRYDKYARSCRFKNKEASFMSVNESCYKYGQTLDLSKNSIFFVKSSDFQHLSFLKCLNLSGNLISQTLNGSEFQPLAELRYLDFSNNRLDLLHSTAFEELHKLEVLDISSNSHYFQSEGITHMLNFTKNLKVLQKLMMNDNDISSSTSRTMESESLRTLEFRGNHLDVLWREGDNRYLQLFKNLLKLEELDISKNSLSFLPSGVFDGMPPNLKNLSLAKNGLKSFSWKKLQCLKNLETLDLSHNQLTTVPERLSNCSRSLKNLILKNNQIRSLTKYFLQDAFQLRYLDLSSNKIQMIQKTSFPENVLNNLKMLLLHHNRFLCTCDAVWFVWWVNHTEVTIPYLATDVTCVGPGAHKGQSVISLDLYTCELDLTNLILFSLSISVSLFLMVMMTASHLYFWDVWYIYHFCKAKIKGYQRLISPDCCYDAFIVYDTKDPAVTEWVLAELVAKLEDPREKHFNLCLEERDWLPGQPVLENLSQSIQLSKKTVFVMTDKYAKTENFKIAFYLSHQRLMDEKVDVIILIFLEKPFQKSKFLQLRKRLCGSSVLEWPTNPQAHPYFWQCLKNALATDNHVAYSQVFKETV
Description: HEK293-NFkB-luciferase reporter cells transfected with TLR7, R848 stimulation. The class given is cell-based. The conditions noted are these: IC50, TLR7 response in HEK transfectants, mean ± SD. A digest of the protocol:
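HEK293-NFkB-luciferase cells stably expressing HA-tagged human TLR7 or TLR8 were pre-treated 60 min at 37°C, 5% CO2 with increasing concentrations of test compound or 0.25% v/v DMSO. They were then stimulated 6 h with R848: 0.3 μM for TLR7, 4 μM for TLR8. Luciferase activity […] was read by Bright-Glo luminescence.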

The test system of data set [2] is human PBMCs, monocytes, neutrophils, human blood. As to the kind of experiment: Cell viability in profiling assays. The class given is cell-based. To be noted: human primary cells; concentrations of up to 10 μM. A digest of the protocol:
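Toxicity counter-screens were run within each primary-cell assay across the test-compound dose range. PBMCs, isolated monocytes and neutrophils were read by CellTiter-Glo. Diluted whole blood was read by ATPlite luminescence.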

For the compound `Cc1cc(N2CCc3c(c(C)nn3CC34CCC(NC(=O)[C@@H]5COCCN5)(CC3)CC4)C2)c2cnn(C)c2n1` [MHV370, (S)-N-(4-((5-(1,6-dimethyl-1H-pyrazolo[3,4-b]pyridin-4-yl)-3-methyl-4,5,6,7-tetrahydro-1H-pyrazolo[4,3-c]pyridin-1-yl)methyl)bicyclo[2.2.2]octan-1-yl)morpholine-3-carboxamide], in data set [1] (MHV370 0.3 μM), the “immune-complex-driven responses, sera expressing dsDNA antibodies” value is “blocked to a much lesser extent” and the “immune-complex-driven responses, sera positive for RNP/Sm and/or SS-A, or RNP/Sm and/or SS-A plus dsDNA autoantibodies” value is reported as “completely blocked”. In addition, the “IFN-α suppression, MHV370 added to HCQ” value in data set [1] (MHV370 1–10 nM combined with variable concentrations of HCQ, SLE immune complexes) is reported as “almost complete suppression”. The compound also had an IC50 against TLR9 of 1320 nM. Moreover, the IC50 against TLR7 is 1 nM and 1.1 nM. Also, the cell toxicity result in data set [2] was “did not lead to cell toxicity”.
